Results as given in ChEMBL document CHEMBL1781959, “Synthesis and in vitro antitumor activity of substituted quinazoline and quinoxaline derivatives: search for anticancer agent” (Eur J Med Chem, 2011).

Experiments:
[1] = test system: SW-620; assay: Anticancer activity against human SW620 cells assessed as cell growth promotion at 10^-5 M after 48 hrs by SRB assay relative to control; assay type: functional
[2] = Anticancer activity against human […] cells assessed as cell growth promotion at 10^-5 M after 48 hrs by SRB assay relative to control; assay type: functional
[3] = test system: RXF 393; assay: Anticancer activity against human RXF393 cells assessed as cell growth promotion at 10^-5 M after 48 hrs by SRB assay relative to control; assay type: functional
[4] = test system: SN12C; assay: Anticancer activity against human SN12C cells assessed as cell growth promotion at 10^-5 M after 48 hrs by SRB assay relative to control; assay type: functional
[5] = test system: IGROV-1; assay: Anticancer activity against human IGROV1 cells assessed as cell growth promotion at 10^-5 M after 48 hrs by SRB assay relative to control; assay type: functional
[6] = test system: OVCAR-4; assay: Anticancer activity against human OVCAR4 cells assessed as cell growth promotion at 10^-5 M after 48 hrs by SRB assay relative to control; assay type: functional
[7] = test system: CAKI-1; assay: Anticancer activity against human Caki1 cells assessed as cell growth promotion at 10^-5 M after 48 hrs by SRB assay relative to control; assay type: functional
[8] = test system: HCT-15; assay: Cytotoxicity against human HCT15 cells after 48 hrs by SRB assay; assay type: cell-based; conditions: hct-15, 48 h
Summary of the method: (§1)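 NCI-60 five-dose screen in RPMI 1640 with 5% FBS and 2 mM L-glutamine; 5000–40,000 cells/well, 24 h pre-incubation. DMSO stocks diluted to 0.01, 0.1, 1, 10 and 100 μM final; 48 h at 37 °C, 5% CO2. Fixed with TCA (10% final adherent, 16% suspension), stained with 0.4% SRB, A515. GI50, TGI and LC50 taken from time-zero, control and test absorbances.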

[9] = test system: COLO 205; assay: Growth inhibition of human COLO205 cells after 48 hrs by SRB assay; assay type: functional; conditions: COLO 205, 48 h
Summary of the method: (§2)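 NCI 60-panel five-dose assay at 0.01, 0.1, 1, 10 and 100 μM. Cells in RPMI 1640 with 5% FBS and 2 mM L-glutamine, preincubated 24 h, with time-zero plates TCA-fixed. Drug exposure 48 h at 37 °C. Read by SRB staining at 515 nm. GI50 is the concentration where [(Ti−Tz)/(C−Tz)]×100 = 50, taken from log concentration versus % growth curves.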

[10] = test system: MDA-MB-231; assay: Anticancer activity against human MDA-MB-231 cells assessed as cell growth promotion at 10^-5 M after 48 hrs by SRB assay relative to control; assay type: functional
[11] = test system: Malme-3M; assay: Anticancer activity against human MALME-3M cells assessed as cell growth promotion at 10^-5 M after 48 hrs by SRB assay relative to control; assay type: functional
[12] = test system: 786-0; assay: Anticancer activity against human 786-0 cells assessed as cell growth promotion at 10^-5 M after 48 hrs by SRB assay relative to control; assay type: functional
[13] = test system: M14; assay: Growth inhibition of human M14 cells after 48 hrs by SRB assay; assay type: functional; conditions: M14, 48 h; summary of the method: as §2
[14] = test system: HL-60(TB); assay: Cytotoxicity against human HL-60(TB) cells after 48 hrs by SRB assay; assay type: cell-based; summary of the method: as §1
[15] = test system: U-251; assay: Anticancer activity against human U251 cells assessed as cell growth promotion at 10^-5 M after 48 hrs by SRB assay relative to control; assay type: functional
[16] = test system: BT-549; assay: Anticancer activity against human BT549 cells assessed as cell growth promotion at 10^-5 M after 48 hrs by SRB assay relative to control; assay type: functional
[17] = test system: SR; assay: Anticancer activity against human SR cells assessed as cell growth promotion at 10^-5 M after 48 hrs by SRB assay relative to control; assay type: functional
[18] = test system: PC-3; assay: Cytotoxicity against human PC3 cells after 48 hrs by SRB assay; assay type: cell-based; conditions: pc-3, 48 h; summary of the method: as §1
[19] = test system: SF-295; assay: Anticancer activity against human SF295 cells assessed as cell growth promotion at 10^-5 M after 48 hrs by SRB assay relative to control; assay type: functional
[20] = test system: SK-MEL-28; assay: Cytotoxicity against human SK-MEL-28 cells after 48 hrs by SRB assay; assay type: cell-based; conditions: sk-mel-28, 48 h; summary of the method: as §1
[21] = test system: SK-OV-3; assay: Growth inhibition of human SKOV3 cells after 48 hrs by SRB assay; assay type: functional; conditions: SK-OV-3, 48 h
Summary of the method: (§3)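 NCI-60 panel cells grown in RPMI 1640 with 5% FBS and 2 mM L-glutamine, then seeded at 5000–40,000 cells/well by doubling time and preincubated for 24 h. Compound in DMSO was tested either at 10^-5 M alone or at 0.01–100 μM in five doses, for 48 h at 37 °C. Cells were fixed with cold TCA (10% final), stained with SRB, and read at 515 nm. GI50 was taken from % growth relative to time-zero and control wells.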

[22] = test system: MDA-MB-468; assay: Cytotoxicity against human MDA-MB-468 cells after 48 hrs by SRB assay; assay type: cell-based; conditions: mda-mb-468, 48 h; summary of the method: as §1
[23] = test system: TK-10; assay: Growth inhibition of human TK10 cells after 48 hrs by SRB assay; assay type: functional; conditions: TK-10, 48 h; summary of the method: as §3
[24] = test system: SN12C; assay: Cytotoxicity against human SN12C cells after 48 hrs by SRB assay; assay type: cell-based; summary of the method: as §1
[25] = test system: NCI-H522; assay: Anticancer activity against human NCI-H522 cells assessed as cell growth promotion at 10^-5 M after 48 hrs by SRB assay relative to control; assay type: functional
[26] = test system: EKVX; assay: Anticancer activity against human EKVX cells assessed as cell growth promotion at 10^-5 M after 48 hrs by SRB assay relative to control; assay type: functional
[27] = test system: SK-MEL-2; assay: Anticancer activity against human SK-MEL-2 cells assessed as cell growth promotion at 10^-5 M after 48 hrs by SRB assay relative to control; assay type: functional
[28] = test system: HCC 2998; assay: Anticancer activity against human HCC2998 cells assessed as cell growth promotion at 10^-5 M after 48 hrs by SRB assay relative to control; assay type: functional
[29] = test system: SF-268; assay: Anticancer activity against human SF268 cells assessed as cell growth promotion at 10^-5 M after 48 hrs by SRB assay relative to control; assay type: functional
[30] = test system: DU-145; assay: Cytotoxicity against human DU145 cells after 48 hrs by SRB assay; assay type: cell-based; conditions: du-145, 48 h; summary of the method: as §1
[31] = test system: RXF 393; assay: Growth inhibition of human RXF393 cells after 48 hrs by SRB assay; assay type: functional; conditions: RXF 393, 48 h; summary of the method: as §2
[32] = test system: DU-145; assay: Anticancer activity against human DU145 cells assessed as cell growth promotion at 10^-5 M after 48 hrs by SRB assay relative to control; assay type: functional
[33] = test system: SNB-75; assay: Anticancer activity against human SNB75 cells assessed as cell growth promotion at 10^-5 M after 48 hrs by SRB assay relative to control; assay type: functional
[34] = test system: MDA-MB-435; assay: Cytotoxicity against human MDA-MB-435 cells after 48 hrs by SRB assay; assay type: cell-based; conditions: mda-mb-435, 48 h; summary of the method: as §1
[35] = test system: OVCAR-3; assay: Cytotoxicity against human OVCAR3 cells after 48 hrs by SRB assay; assay type: cell-based; conditions: ovcar-3, 48 h; summary of the method: as §1
[36] = test system: EKVX; assay: Cytotoxicity against human EKVX cells after 48 hrs by SRB assay; assay type: cell-based; summary of the method: as §1

O=c1c2ccccc2nc(-c2ccco2)n1/N=C/c1ccccc1Cl
Activity [1]: 34.38% | Activity [2]: 92.65% | Activity [3]: 82.73% | Activity [4]: 36.81% | Activity [5]: 71.23% | Activity [6]: 4.38% | Activity [7]: 62.86% | LC50 [8]: > 100 µM | GI50 [9]: 4.96 µM | TGI [9]: 34.1 µM | Activity [10]: 52.12% | Activity [11]: 78.64% | Activity [12]: 26.39% | GI50 [13]: 10.8 µM | TGI [13]: > 100 µM | LC50 [14]: > 100 µM | Activity [15]: 37.22% | Activity [16]: 13.63% | Activity [17]: 94.12% | LC50 [18]: > 100 µM | Activity [19]: 52.12% | LC50 [20]: > 100 µM | GI50 [21]: 3.68 µM | TGI [21]: 14.8 µM | LC50 [22]: > 100 µM | GI50 [23]: 7.84 µM | TGI [23]: > 100 µM | LC50 [24]: > 100 µM | Activity [25]: 10.38% | Activity [26]: 64.12% | Activity [27]: 67.89% | Activity [28]: 34.89% | Activity [29]: 72.86% | LC50 [30]: > 100 µM | GI50 [31]: 11.6 µM | TGI [31]: 42.6 µM | Activity [32]: 56.23% | Activity [33]: 32.38% | LC50 [34]: > 100 µM | LC50 [35]: > 100 µM | LC50 [36]: > 100 µM
